High-throughput results: PubChem, several laboratories
In the library only some 2.2% were active in any assay of this set; here they are far more common.
V-ATPase pHluor = regulators of yeast V-ATPase proton transport | S. cerevisiae, pHLuorin cytosolic pH fluorescence | 0.37% of 350,000 active | response, % at 10 µM; in the data active = response mostly above about 7.3%, no sharp cut-off; inactive = mostly below about 5.4%; also: actives read high
CendR NRP1 mod = modulators of CendR peptide binding to human neuropilin-1. 0.85% of 360,000 active. O14786. AID 602438. FAM-RPARPAR peptide binding to NRP-1, fluorescence polarization. inhibition, % at 25 µM;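 active = inhibition or corrected inhibition above about 18%, plus a signal ratio from 0.5 to 1.5, limit read from the data, passing the limit was not always enough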
Target sequence (O14786 whole entry, looked up): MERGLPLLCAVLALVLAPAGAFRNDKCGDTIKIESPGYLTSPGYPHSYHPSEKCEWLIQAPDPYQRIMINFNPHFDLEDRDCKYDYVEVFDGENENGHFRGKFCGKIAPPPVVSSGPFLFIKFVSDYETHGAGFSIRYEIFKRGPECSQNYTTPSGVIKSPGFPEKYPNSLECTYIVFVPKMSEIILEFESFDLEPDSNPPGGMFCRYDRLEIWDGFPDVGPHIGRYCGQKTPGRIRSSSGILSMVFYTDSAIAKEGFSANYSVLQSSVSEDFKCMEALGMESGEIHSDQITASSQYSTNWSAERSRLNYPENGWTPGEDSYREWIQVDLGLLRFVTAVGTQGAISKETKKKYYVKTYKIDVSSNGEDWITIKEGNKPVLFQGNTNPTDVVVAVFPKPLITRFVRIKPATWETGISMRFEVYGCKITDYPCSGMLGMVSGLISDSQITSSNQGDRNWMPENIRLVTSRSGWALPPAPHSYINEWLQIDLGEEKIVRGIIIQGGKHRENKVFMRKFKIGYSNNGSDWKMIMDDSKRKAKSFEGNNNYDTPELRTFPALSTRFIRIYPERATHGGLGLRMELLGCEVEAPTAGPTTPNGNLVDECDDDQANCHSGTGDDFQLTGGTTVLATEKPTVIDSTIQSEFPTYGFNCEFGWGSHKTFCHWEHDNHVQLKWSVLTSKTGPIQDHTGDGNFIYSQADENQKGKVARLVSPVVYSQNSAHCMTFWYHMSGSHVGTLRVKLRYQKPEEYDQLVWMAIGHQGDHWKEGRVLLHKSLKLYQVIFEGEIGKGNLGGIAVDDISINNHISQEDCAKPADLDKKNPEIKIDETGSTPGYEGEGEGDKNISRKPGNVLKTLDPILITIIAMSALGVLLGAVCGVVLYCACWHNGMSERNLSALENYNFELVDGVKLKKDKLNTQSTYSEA
ARFGAP1 inhibitor = inhibitors of rat ARFGAP1; Q62848; Arfgap1-stimulated ARF1 GTP hydrolysis, GDP FP detection; inhibition, % at 16.5 µM; 0.26% of 360,000 active;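 active = inhibition above a per-plate limit, mean inhibition of low control wells plus 3 SD, cut at about 25% in these data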
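System: truncated rat Arfgap1 GAP domain / Benchmarks: high control wells lacking Arfgap1, low control full reaction with DMSO / Times: compound-enzyme preincubation 20 min, reaction 120 min, detection 60 min, 25 °C / Repeats: one replicate per compound / Also added: human ARF1(Δ1-17)-GTP substrate / Measured by: Tracer-displacement fluorescence polarization with EDTA stop, 620/688 nm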
ASAP1 GAP inh = blocks human ASAP1-stimulated Arf1 GTP hydrolysis; inhibition, % at 16.5 µM; 0.19% of 360,000 active; GDP FP detection; AID 624377; Q9ULH1; in the data active = inhibition above about 25%
Exocytosis inh = blocks lytic granule exocytosis; 0.66% of 360,000 active; inhibition, % at 10 µM; TALL-104 LAMP-1 surface exposure, flow cytometry; cells stimulated with thapsigargin and PMA;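 active = inhibition above about 55%, limit read from the data; inconclusive = no clear call, values can overlap the other calls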
ASAP1 inh confirm = confirmation of human ASAP1 inhibitors; ASAP1-stimulated Arf1 GTPase, GDP fluorescence polarization; inhibition, % at 16.5 µM; 37% of 620 active; AID 624431; shares compounds with ASAP1 GAP inh;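 active = mean inhibition over triplicates exceeds the hit threshold derived for the earlier primary screening run, cut at about 25% in these data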
Of the large screens only hits and unclear results are named; the others gave an inactive call (follow-up assays come after a bar, where shown); ! = a repeat was not active.

Cc1ccccc1NC(=O)c1cccc(N2C(=O)C3C4CC(C(Br)C4Br)C3C2=O)c1 (centres undefined)	ASAP1 GAP inh 28.1 | ASAP1 inh confirm inactive
O=C1C=C(Nc2ccccc2)C(=O)c2ccccc21	none
O=C(COc1c(F)c(F)c(C(F)(F)F)c(F)c1F)Nc1ccc(N2CCOCC2)c(Cl)c1	ASAP1 GAP inh 25.0 | ASAP1 inh confirm inactive
O=C(Nc1ccc(CSc2ccccc2)cc1)c1ccco1	ASAP1 GAP inh 24.8 | ASAP1 inh confirm inactive
CCn1nc(NC(=O)c2ccncc2)c2cc3ccc(C)cc3nc21	ASAP1 GAP inh 24.7 | ASAP1 inh confirm inactive
CCOc1ccc(NC(=O)C(=O)NCCN2CCN(S(=O)(=O)c3ccccc3)CC2)cc1	none
CCC(=O)c1ccc(OC(=O)C2CCN(C3=NS(=O)(=O)c4ccccc43)CC2)cc1	ASAP1 GAP inh 26.7 | ASAP1 inh confirm inactive
COc1ccccc1-c1nnc(SCC(=O)NC2CCCCC2)n1N	none
COc1ccc(-c2[nH]ncc2/C=N\NC(=O)c2ccc(Br)o2)cc1OC	ASAP1 GAP inh 25.2 | ASAP1 inh confirm inactive
O=C(NCc1ccncc1)c1ccccc1Nc1ccc(SC(F)F)cc1	ASAP1 GAP inh 28.1 | ASAP1 inh confirm inactive
Cc1cc(N=Cc2c(O)n(-c3ccc4c(c3)OCO4)c(=O)c3ccccc23)ccn1	ASAP1 GAP inh 39.4 | ASAP1 inh confirm 50.4
COCc1cc(N2CCN(C(=O)OC(C)(C)C)C[C@H]2C)ccc1N1CCS(=O)(=O)CC1	none (no result: V-ATPase pHluor, CendR NRP1 mod, Exocytosis inh)
COc1ccc2cc(C3=CCCCC3)ncc2c1	none
COc1ccc(Br)cc1C(=O)Nc1ccc(N2CCCC2)cc1	ARFGAP1 inhibitor 46.2, ASAP1 GAP inh 31.9 | ASAP1 inh confirm 49.1
CC(=O)OC[C@@H]1CN(Cc2cccc(C(F)(F)F)c2)C[C@H](n2cnc3c(N4CCOCC4)ncnc32)O1	none (no result: V-ATPase pHluor)
C[C@H](CCC(=O)OCc1cn(CC(=O)c2ccc(O)cc2)nn1)C1CC[C@H]2[C@@H]3CC[C@@H]4C[C@H](O)CC[C@]4(C)[C@H]3C[C@H](O)[C@]12C (some centres undefined)	ASAP1 GAP inh 28.9 | ASAP1 inh confirm inactive
O=C(COC(=O)c1cnccn1)NC1CCCc2ccccc21 (centres undefined)	ASAP1 GAP inh 47.8 | ASAP1 inh confirm inactive
O=C(CCCC(=O)OCC(=O)c1cccs1)Nc1ccc(F)cc1	none
O=c1c(-c2c(O)cc(O)c3c(=O)cc(-c4ccc(O)cc4)oc23)c(-c2ccc(O)cc2)oc2cc(O)cc(O)c12	ASAP1 GAP inh 24.9 | ASAP1 inh confirm 26.8
O=S(=O)(NCc1nnc2ccccn12)c1ccc(Cl)cc1	none
O=C(NCC1CCCO1)c1ccc[nH]1 (centres undefined)	ASAP1 GAP inh 26.9 | ASAP1 inh confirm inactive
CN1CCCc2cc(C=O)ccc21	none
COc1cccc(/C=N\NC(=O)c2ccc(C)nc2)c1	none
O=C(Nc1ccc([N+](=O)[O-])cc1)Nc1ccc(OC(F)F)c(Cl)c1	ASAP1 GAP inh 26.7 | ASAP1 inh confirm inactive
Cc1ccc(S(=O)(=O)NCCNc2ccc([N+](=O)[O-])cc2)cc1	ASAP1 GAP inh 28.7 | ASAP1 inh confirm inactive
CCOc1ccc(NC(=O)CN(C)C(=O)c2cn(-c3ccc(C)cc3)nc2-c2cccc(OC)c2)cc1OCC	ASAP1 GAP inh 34.0 | ASAP1 inh confirm inactive
N#CC1=C(c2ccc(-c3ccccc3)cc2)COC1=O	ASAP1 GAP inh 28.7 | ASAP1 inh confirm 41.0
COc1ccc(C(=O)Nc2ccc(Cl)cc2C(=O)NCc2ccco2)cc1	ASAP1 GAP inh 27.2 | ASAP1 inh confirm inactive
Cc1ccsc1C(=O)OCC(=O)NC1CCCCC1	ASAP1 GAP inh 29.3 | ASAP1 inh confirm inactive
CCC(C)[C@H]1COCCS(=O)(=O)N1Cc1ccc(Br)cc1 (some centres undefined)	none
O=C(COc1ccc2c3c(c(=O)oc2c1)CCCC3)NCc1ccccn1	none
COCCNc1nc(C)c(C(C)=O)s1	ASAP1 GAP inh 26.1 | ASAP1 inh confirm inactive
Cn1c(N)c(C(=O)COC(=O)CCc2nc3ccccc3s2)c(=O)n(C)c1=O	ASAP1 GAP inh 31.3 | ASAP1 inh confirm inactive
COc1cc(O)cc(/C=C/c2ccccc2)c1	ASAP1 GAP inh 26.6 | ASAP1 inh confirm inactive
Cc1ccc(S(=O)(=O)/N=C2/NC(=O)/C(=C\c3ccccc3)S2)cc1	none
C=CCn1c(C)nnc1SCC(=O)Nc1cc(S(=O)(=O)N2CCCC2)ccc1Cl	none
CN(C(=O)COc1ccc2ccc(=O)oc2c1)C1CCS(=O)(=O)C1 (centres undefined)	ASAP1 GAP inh 27.9 | ASAP1 inh confirm inactive
O=C(N/N=C/c1ccc([N+](=O)[O-])cc1)c1ccc(COc2ccccc2-c2ccccc2)cc1	ASAP1 GAP inh 31.1 | ASAP1 inh confirm 81.1
COc1cccc(-c2cnc3c(NC=O)cc(-c4ccc(N5CCN(C)CC5)cc4)cn23)c1	ASAP1 GAP inh 36.1 (no result: V-ATPase pHluor) | ASAP1 inh confirm 75.6
c1ccc(-n2nnnc2CN2CCOCC2)cc1	none
Cc1ccc(NC(=O)C(OC(=O)c2ccc(NC(N)=O)cc2)c2ccccc2)cc1Cl (centres undefined)	ASAP1 GAP inh 27.5 | ASAP1 inh confirm inactive
Cc1ccc(N(C)S(=O)(=O)c2ccc3[nH]cc(C(=O)NCCCN4CCOCC4)c(=O)c3c2)cc1C	ASAP1 GAP inh 30.1 | ASAP1 inh confirm inactive
Cc1cc(/C=C(\C#N)C(N)=O)c(C)n1-c1ccc(N2CCOCC2)c([N+](=O)[O-])c1	none
Cn1c2ccccc2c2nnc(SCC(=O)Nc3cccc(C(=O)O)c3)nc21	none
COc1ccc2nc(NC(=O)c3cccc(N4C(=O)CCC4=O)c3)sc2c1	ASAP1 GAP inh 26.3 | ASAP1 inh confirm inactive
O=C(N/N=C/c1c(O)ccc2ccccc12)c1cccc(C(F)(F)F)c1	ASAP1 GAP inh 26.5 | ASAP1 inh confirm inactive
COc1ccc(/C=C/C(=O)N2CCN(S(=O)(=O)c3ccccc3Br)CC2)cc1OC	none
Cc1ccc(-n2cc(CNCCc3cscn3)c(-c3ccc(F)cc3)n2)cc1	none
Nc1ccccc1C(=O)N1CCc2ccccc21	none
CC(/C=C/c1ccccc1)=N\NC(=O)CNC(=O)c1ccccc1Cl	ASAP1 GAP inh 24.7 (no result: V-ATPase pHluor) | ASAP1 inh confirm inactive
COc1ccc(C=NNC(=S)NN=Cc2ccc(OC)c(OC)c2)cc1OC	ARFGAP1 inhibitor 44.2, ASAP1 GAP inh 33.8 | ASAP1 inh confirm 59.1
